# Measured values pooled from the literature.
# Each line is one published result; the experiments were not run side by side.
SMILES,cell line,effect on,mode,method,time,setting,IC50 [µM]
COc1cc(/C=C/C(=O)CC(=O)/C=C/c2ccc(O)c(OC)c2)ccc1O,CHO-K1,cell growth or viability,,MTT,72 h,,44.9
CCOc1ccc(-c2nc3ccc(C)cc3[nH]2)cc1,human Rhabdomyosarcoma cell,cell growth or viability,,MTT,48 h,,76.2
COc1ccccc1/C=C/CNCC(O)COc1ccc2[nH]ccc2c1 (stereo not shown),NCI-H1299,cell growth or viability,,CCK-8,72 h,,25.3
COc1cc(/C=C/C(=O)/C=C(O)/C=C/c2ccnc3ccccc23)ccc1O,CHO-K1,cell growth or viability,,MTT,72 h,,22.3
Cc1ccc2nc(-c3ccc(Cl)cc3)n(Cc3ccccc3Cl)c2c1,human Rhabdomyosarcoma cell,cell growth or viability,,MTT,,,41
COc1cccc2c1C(=O)c1c(O)c3c(c(O)c1C2=O)C[C@@](O)(C(=O)CO)C[C@@H]3O[C@H]1C[C@H](N)[C@H](O)[C@H](C)O1,CHO-K1,cell growth or viability,,MTT,72 h,,1.4
COc1ccccc1CCNCC(O)COc1cccc2[nH]c3ccccc3c12 (stereo not shown),NCI-H1299,cell growth or viability,,CCK-8,72 h,,15.2
Cc1ccc2nc(-c3ccco3)n(Cc3ccccc3)c2c1,human Rhabdomyosarcoma cell,cell growth or viability,,MTT,,,39.2
COCCNC(=C\C(=O)/C=C/c1cccnc1)/C=C/c1cccnc1,CHO-K1,cell growth or viability,,MTT,72 h,,45.1
COc1ccc(-c2nc3ccccc3n2Cc2ccccc2)cc1OC,human Rhabdomyosarcoma cell,cell growth or viability,,MTT,,,18.4
COc1ccccc1NCCCNCC(O)COc1cccc2[nH]c3ccccc3c12 (stereo not shown),NCI-H1299,cell growth or viability,,CCK-8,72 h,,8.9
CC(C)CNC(=C\C(=O)/C=C/c1cccnc1)/C=C/c1cccnc1,CHO-K1,cell growth or viability,,SRB,72 h,,28.6
COc1ccccc1OCCN(C)CC(O)COc1cccc2[nH]c3ccccc3c12 (stereo not shown),NCI-H1299,cell growth or viability,,CCK-8,72 h,,39.5
O=C1C=C(/C=C/c2cccnc2)N(CCCO)C(c2cccnc2)C1 (stereo not shown),CHO-K1,cell growth or viability,,MTT,72 h,,> 75
CC(C)C[C@H](NC(=O)[C@H](Cc1ccccc1)NC(=O)c1cnccn1)B(O)O,MKN-45,cell growth or viability,,ATP luminescence,,,0.014
COc1ccccc1/C=C/CNCC(O)COc1ccc2[nH]c3ccccc3c2c1 (stereo not shown),NCI-H1299,cell growth or viability,,CCK-8,72 h,,6.1
COc1cc2c(Oc3ccc(NC(=O)C4(C(=O)Nc5ccc(F)cc5)CC4)cc3F)ccnc2cc1OCCCN1CCOCC1,Rh30,cell growth or viability,,,72 h,,0.6
COc1cc(/C=C/C(=O)/C=C(O)/C=C/c2ccc[nH]2)ccc1O,CHO-K1,cell growth or viability,,SRB,72 h,,49
CC1CS(=O)(=O)CCN1/N=C/c1ccc([N+](=O)[O-])o1 (stereo not shown),RAW264.7,cell growth or viability,,MTT,,,31
COc1ccc(-c2nc(C(=O)Nc3nnc(-c4cc5ccccc5n4C)s3)cc3c2[nH]c2ccccc23)cc1,HL-60,cell growth or viability,,MTT,72 h,,30.2
O=C(/C=C(O)/C=C/c1cccnc1)/C=C/c1cccnc1,CHO-K1,cell growth or viability,,MTT,72 h,,7.2
CC(C)(C)Nc1c(-c2ccccc2N)nc2ccccn12,Vero,cell growth or viability,,MTT,48 h,,90
COc1cc(/C=C/C(=O)/C=C(O)/C=C/c2c[nH]c3ccccc23)ccc1O,CHO-K1,cell growth or viability,,MTT,72 h,,26.4
COc1cc(Nc2nccc(-c3cnn4nc(OC)ccc34)n2)cc(C(F)(F)F)c1,COR-L279,cell growth or viability,,ATP luminescence,,,0.21
COc1cc(/C=C/C(=O)/C=C(O)/C=C/c2ccncc2)ccc1O,CHO-K1,cell growth or viability,,SRB,72 h,,17.7
COCOc1c(OC)cc(C(=O)c2csc(-c3ccccc3)n2)cc1OC,B16-F1,cell growth or viability,,SRB,,,0.055
COc1cccc(-c2nc3ccc(C)cc3[nH]2)c1,human Rhabdomyosarcoma cell,cell growth or viability,,MTT,48 h,,22.3
C/C(=N\O)c1ccc(-c2cccc(O)c2)c(Cl)c1O,NCI-H1299,cell growth or viability,,MTT,48 h,,17.8
COc1ccccc1CCCNCC(O)COc1cccc2[nH]c3ccccc3c12 (stereo not shown),NCI-H1299,cell growth or viability,,CCK-8,72 h,,7.2
O=C(/C=C(/C=C/c1cccnc1)NCCCO)/C=C/c1cccnc1,CHO-K1,cell growth or viability,,SRB,72 h,,> 75
Nc1ccc(-c2nc3cnccn3c2N)cc1,Vero,cell growth or viability,,MTT,48 h,,96
COc1cc2nccc(Oc3ccc(NC(=O)C4(C(=O)Nc5ccc(F)cc5)CC4)cc3)c2cc1OC,Rh30,cell growth or viability,,,72 h,,5.9
Cn1nnc2c(C(N)=O)ncn2c1=O,D54,cell growth or viability,,resazurin,7 days,,12
COc1cc(/C=C/C(=O)/C=C(O)/C=C/c2ccccn2)ccc1O,CHO-K1,cell growth or viability,,SRB,72 h,,30.9
CCn1c(-c2nnc(NC(=O)c3cc4c([nH]c5ccccc54)c(-c4cc(OC)c(OC)c(OC)c4)n3)s2)cc2ccccc21,HL-60,cell growth or viability,,MTT,72 h,,43.2
O=C(O)Cc1ccccc1Nc1c(Cl)cccc1Cl,RAW264.7,TNF-α release,inhibitor,,,LPS-stimulated,21.3
COc1cccc2c1C(=O)c1c(O)c3c(c(O)c1C2=O)C[C@@](O)(C(=O)CO)C[C@@H]3O[C@H]1C[C@H](N)[C@H](O)[C@H](C)O1,CHO-K1,cell growth or viability,,SRB,72 h,,2.4
Cc1ccc2nc(-c3ccc(F)cc3)n(Cc3ccccc3)c2c1,human Rhabdomyosarcoma cell,cell growth or viability,,MTT,,,35.1
COc1ccccc1OCCNCC(O)COc1cccc2[nH]c3ccccc3c12 (stereo not shown),NCI-H1299,cell growth or viability,,CCK-8,72 h,,32.4
CCOc1cc(-c2nc3ccccc3[nH]2)ccc1O,human Rhabdomyosarcoma cell,cell growth or viability,,MTT,48 h,,29.4
COCCCNC(=C\C(=O)/C=C/c1cccnc1)/C=C/c1cccnc1,CHO-K1,cell growth or viability,,MTT,72 h,,21.3
Nc1c(-c2ccccc2[N+](=O)[O-])nc2ccccn12,Vero,cell growth or viability,,MTT,48 h,,65
CCSC(=O)c1ncn2c(=O)n(C)nnc12,D54,cell growth or viability,,resazurin,7 days,,8
CC(=O)O[C@H]1C(=O)[C@@]2(C)[C@H]([C@H](OC(=O)c3ccccc3)[C@]3(O)C[C@H](OC(=O)[C@H](O)[C@@H](NC(=O)c4ccccc4)c4ccccc4)C(C)=C1C3(C)C)[C@]1(OC(C)=O)CO[C@@H]1C[C@@H]2O,MDA-MB-436,cell growth or viability,,ATP luminescence,72 h,,0.0099
O=[N+]([O-])c1ccc(-c2nc3ccccc3[nH]2)cc1,human Rhabdomyosarcoma cell,cell growth or viability,,MTT,48 h,,23.4
O=C(/C=C(/C=C/c1cccnc1)NCCO)/C=C/c1cccnc1,CHO-K1,cell growth or viability,,MTT,72 h,,> 75
CCCCN(CCCC)C(=O)c1ncn2c(=O)n(C)nnc12,D54,cell growth or viability,,resazurin,7 days,,11
O=C(/C=C(O)/C=C/c1ccc2ccccc2n1)/C=C/c1c[nH]c2ccccc12,CHO-K1,cell growth or viability,,SRB,72 h,,43.3
Brc1ccc(Nc2nc(N/N=C\c3c[nH]c4ccccc34)nc(Nc3ccccc3)n2)cc1,SK-BR-3,cell growth or viability,,SRB,72 h,,12.2
